According to ChEMBL document CHEMBL4196106, “From Naproxen Repurposing to Naproxen Analogues and Their Antiviral Activity against Influenza A Virus” (J Med Chem, 2018):
Activity calls are given as the source filed them. The calls are words filed in the database; no cut-off is given here.

How the values were obtained:
Influenza A virus [1] = experiment: Stabilization of Influenza A virus nucleoprotein assessed as melting temperature at 5 to 15 uM measured for 5 mins
Procedure, shortened: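 Recombinant NP, over 80% monomeric, was used at 5–15 µM with compound at a 1:1 ratio in 20 mM Tris pH 7.4, 50 mM NaCl. Mean size was followed by dynamic light scattering (10 scans over 5 min per point) while heating at 1 °C/min up to 70–80 °C. Tm was taken from the maximum of the first-derivative curve, and analyses were done in triplicate.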

[2] = Binding affinity to biotin labelled Influenza A virus nucleoprotein by surface plasmon resonance analysis
MDCK = experiment: Inhibition of nucleoprotein/polymerase acidic protein (1 to 27 residues) interaction in Influenza A virus (A/WSN/1933 (H1N1)) infected in MDCK cells by Western blot analysis; format: cell-based
Procedure, shortened: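 MDCK cells were infected with A/WSN/33 at MOI 2 for 18 h and lysed in PBS with protease inhibitors and 0.5% NP40 by freezing; nucleic acids were not digested. Streptavidin beads loaded with 250 µM biotinylated PA(1-27) were incubated with the lysate 18 h at 4 °C, with or without compound. Bound NP was detected by anti-NP monoclonal western blot.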

Influenza A virus [3] = experiment: Antiviral activity against pandemic Influenza A virus (A/Netherlands/602/09(H1N1)) infected in MDCK cells at MOI of 10^-3 assessed as decrease in viral load after 18 hrs by immunofluorescence analysis; format: functional, organism-based
[4] = Safety index, ratio of compound CC50 to naproxen CC50 for MDCK cells by MTT assay; format: ADME, cell-based, Canis lupus familiaris; settings: dog
Influenza A virus [5] = experiment: Antiviral activity against Influenza A virus (A/Udorn/1972 (H3N2)) infected in human A549 cells assessed as decrease in viral load after 18 hrs by immunofluorescence analysis; format: functional, organism-based; settings: A549, 18 h
Procedure, shortened: (§1)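 MDCK or A549 cells, 0.32 x 10^6 per well, were held 24 h serum-free to 80% confluence and then infected at MOI 2. Compound (0.1–500 µM) or vehicle was added right after virus adsorption. At 18 h, viral NP was read by immunofluorescence and corrected for cell number by DAPI. Runs were in triplicate, repeated at least twice, and IC50 came from a dose-response fit.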

[6] = Selectivity index, ratio of CC50 for MDCK cells to IC50 for Influenza A virus (A/Udorn/1972 (H3N2)) infected in MDCK cells at MOI of 2 after 18 hrs; format: toxicity, cell-based; settings: dog, read-out: Ratio CC50/IC50
[7] = Selectivity index, ratio of CC50 for MDCK cells to IC50 for pandemic Influenza A virus (A/Netherlands/602/09(H1N1)) infected in MDCK cells at MOI of 10^-3 after 18 hrs; format: toxicity, cell-based; settings: dog, read-out: Ratio CC50/IC50
[8] = Selectivity index, ratio of CC50 for MDCK cells to IC50 for Influenza A virus (A/WSN/1933(H1N1)) infected in MDCK cells at MOI of 10^-3 after 48 hrs; format: toxicity, cell-based; settings: dog, read-out: Ratio CC50/IC50
[9] = Binding affinity to Influenza A virus nucleoprotein by surface plasmon resonance analysis
Influenza A virus [10] = experiment: Antiviral activity against Influenza A virus (A/WSN/1933(H1N1)) infected in MDCK cells at MOI of 2 assessed as decrease in viral load after 18 hrs by immunofluorescence analysis; format: functional, organism-based; procedure, shortened: as §1
Influenza A virus [11] = experiment: Stabilization of Influenza A virus nucleoprotein assessed as melting temperature at 5 to 15 uM measured for 10 mins
[12] = Cytotoxicity against MDCK cells assessed as reduction in cell viability after 48 hrs by trypan blue staining based method; design: species or system Canis lupus familiaris; settings: dog
Procedure, shortened: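 MDCK cells, 3.2 x 10^5 per well, were grown 24 h and then exposed to serial compound dilutions under the same conditions as the MTT test. At 48 h, cells were washed, trypsinised and stained with Trypan blue, and viable and dead cells were counted by phase-contrast microscopy.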

[13] = Selectivity index, ratio of CC50 for MDCK cells to IC50 for Influenza A virus (A/WSN/1933(H1N1)) infected in MDCK cells at MOI of 2 after 18 hrs; format: toxicity, cell-based; settings: dog, read-out: Ratio CC50/IC50
Influenza A virus [14] = experiment: Antiviral activity against Influenza A virus (A/WSN/1933(H1N1)) infected in MDCK cells at MOI of 10^-3 assessed as decrease in viral load after 48 hrs by crystal violet staining-based plaque assay; format: functional, organism-based
Procedure, shortened: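 Serum-starved MDCK cells, 0.32 x 10^6 per well, were infected with A/WSN/33 at MOI 10^-3 (multi-cycle). Compound (0.1–500 µM) or vehicle was added immediately after adsorption. After 48 h, titres in clarified supernatant were read by plaque assay with crystal violet. Runs were in triplicate, repeated at least twice, and IC50 came from a dose-response fit.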

[15] = Selectivity index, ratio of CC50 for human A549 cells to IC50 for Influenza A virus (A/Udorn/1972 (H3N2)) after 18 hrs; format: toxicity; settings: read-out: Ratio CC50/IC50
Influenza A virus [16] = experiment: Antiviral activity against Influenza A virus (A/Udorn/1972 (H3N2)) infected in MDCK cells at MOI of 2 assessed as decrease in viral load after 18 hrs by immunofluorescence analysis; format: functional, organism-based; procedure, shortened: as §1
A549 = experiment: Downregulation of COX2 level in human A549 cells infected with Influenza A virus at MOI of 2 at 100 uM after 18 hrs in presence of gamma-ATP by immunofluorescence analysis; format: cell-based; settings: a549, 18 h
Procedure, shortened: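 A549 cells were pretreated with compound for 30 min, then either infected with IAV at MOI 2 for 18 h or activated with 100 µM γ-ATP for 1 h with or without compound. Cells were fixed in 3% PFA and permeabilised with 0.1% triton. COX2 was immunostained overnight with a primary antibody and detected with an Alexa 647 secondary.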

Influenza A virus [17] = experiment: Antiviral activity against Influenza A virus (A/Puerto Rico/8/1934(H1N1)) infected in C57BL/6J mouse assessed as decrease in viral load in bronchoalveolar lavage at 1 mg/mouse/day, ip qd treated up to day 2 starting at 5 to 10 mins post infection relative to control; format: functional
Procedure, shortened: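 Female C57BL/6J mice, 5–6 weeks old, were anaesthetised with ketamine/xylazine (43/5 mg/kg) and inoculated intranasally with A/PR/8/34 at 500 PFU. Treatment was i.p. once daily on days 0, 1 and 2, starting 5–10 min after inoculation; 1 mg/mouse is 50 mg/kg and 8 mg/mouse is 400 mg/kg. BAL infectious titre was measured by plaque assay against saline-treated mice.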

[18] = Cytotoxicity against human A549 cells assessed as reduction in cell viability after 48 hrs by MTT assay; format: cell-based
Procedure, shortened: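 Cells were seeded at 3.2 x 10^5 per well and kept 1 day at 37 °C in MEM without serum. Serial compound dilutions were added and cells incubated a further 48 h. The MTT read-out was absorbance at 550 nm minus 650 nm, and CC50 was taken from a dose-response fit.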

Influenza A virus [19] = experiment: microbe, parasite or virus in culture; settings: MDCK, 18 h
[20] = Cytotoxicity against MDCK cells assessed as reduction in cell viability after 24 to 72 hrs by MTT assay; settings: dog
Influenza A virus [21] = experiment: Antiviral activity against Influenza A virus (A/Puerto Rico/8/1934(H1N1)) infected in C57BL/6J mouse assessed as recovery of weight loss at 1 mg/mouse/day, ip qd treated up to day 2 starting at 5 to 10 mins post infection measured up to day 12 relative to control; format: functional
Procedure, shortened: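 Intranasal A/PR/8/34 challenge at 500 PFU in female C57BL/6J mice, 5–6 weeks old, under ketamine/xylazine. Dosing was i.p. once daily on days 0, 1 and 2, starting 5–10 min post-inoculation; 1 mg/mouse is 50 mg/kg and 8 mg/mouse is 400 mg/kg. There were 10 mice per group, with saline vehicle. Survival and body weight were scored daily, with 20% weight loss as the mortality endpoint.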

Influenza A virus [22] = settings: 50 uM
Influenza A virus [23] = experiment: Inhibition of Influenza A virus nucleoprotein/polymerase acidic protein (1 to 27 residues) complex formation at 100 nM by surface plasmon resonance analysis
Procedure, shortened: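 Biotinylated PA(1-27) was captured on the chip at about 1500 RU, with a scrambled peptide on the same chip at similar RU. NP (12–2500 nM), alone or as NP-DNA complex, was injected with or without compound up to 50 µM. Running buffer was 20 mM Tris-HCl pH 7.4, 300 mM NaCl, 0.005% P20, at 25 °C and 30 µl/min. Regeneration used guanidinium chloride then 10 mM NaOH.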

SMILES	inhibition (active/not active) (MDCK)	IC50 (Influenza A virus [5]) [µM]	selectivity ratio at 18 h [6]	selectivity ratio at 48 h [8]	Ki [9] [µM]	IC50 (Influenza A virus [10]) [µM]	Tm (Influenza A virus [11]) [°C]	CC50 at 48 h [12] [µM]	selectivity ratio at 18 h [13]	IC50 (Influenza A virus [14]) [µM]	selectivity ratio at 18 h [15]	other results
COc1ccc2cc(C(CC(=O)O)CC(=O)O)ccc2c1	inactive	–	–	–	–	–	–	–	–	–	–	Tm (Influenza A virus [1]): 25 to 45 °C; Ki [2]: 0.8 µM
COc1ccc2cc(-c3c(C(=O)[O-])ccc(Oc4ccc(N)cc4)c3C(=O)[O-])ccc2c1.[Na+].[Na+]	Active	17	923	9230	0.03	13	48	≥ 10000	923	1.3	706	IC50 (Influenza A virus [3]): 0.7 µM; selectivity ratio [4]: 10; selectivity ratio at 18 h [7]: 17100; IC50 (Influenza A virus [16]): 13 µM; Activity (A549): Non-Toxic
COc1ccc2cc([C@H](C)C(=O)O)ccc2c1 [NAPROXEN]	inactive	112	12	87	0.25	100	41	1000	14	16	12.5	fold change (FC) (Influenza A virus [17]): 2; CC50 at 48 h [18]: 1400 µM; IC50 (Influenza A virus [19]): 120 µM; CC50 [20]: 1400 µM; Activity (Influenza A virus [21]): 85%; inhibition (Influenza A virus [22]): inactive; inhibition (Influenza A virus [23]): inactive
